The values below come from ChEMBL document CHEMBL3425440, “ent-Kaurane Diterpenoids from Chinese Liverworts and Their Antitumor Activities through Michael Addition As Detected in Situ by a Fluorescence Probe” (J Med Chem, 2015).

Structures are written as SMILES.

The subject of one assay is LoVo. Put plainly: Cytotoxicity against human LoVo cells assessed as cell viability after 24 hrs by MTT assay. It counts as functional, cell-based. The procedure, abridged:
(§1)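 Cells grown to about 50−70% confluence at 37 °C, 5% CO2, then exposed to compounds 24 h (DMSO vehicle control, cisplatin positive control). MTT (5 mg/mL stock) added for 4 h, formazan dissolved in DMSO, absorbance read at 570 nm. IC50 derived from percent viability; at least three independent experiments, mean ± SD.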
(Tetrazolium assays rely on reduction of a dye to a coloured formazan, in cell work by metabolically active cells.)

Assay [1] can be described thus: Cytotoxicity against human HL60 cells assessed as cell viability after 24 hrs by MTT assay. The format is functional, cell-based. The conditions noted are these: HL-60, 24 h. The procedure, abridged:
as §1

A short description of assay [2]: Cytotoxicity against human PC3 cells assessed as cell viability after 24 hrs by MTT assay. It counts as functional, cell-based. The conditions noted are these: PC-3, 24 h. The procedure, abridged:
as §1

The subject of another assay is NCI-H1299. Nature of the assay: Cytotoxicity against human NCI-H1299 cells assessed as cell viability after 24 hrs by MTT assay. The format is functional, cell-based. The note with it: NCI-H1299, 24 h. An outline of the steps: as §1
A further assay concerns K562. Nature of the assay: Cytotoxicity against human K562 cells assessed as cell viability after 24 hrs by MTT assay. The conditions noted are these: K562, 24 h. It counts as functional, cell-based. The procedure, abridged: as §1
Assay [3] can be described thus: Cytotoxicity against human SKOV3 cells assessed as cell viability after 24 hrs by MTT assay. The format is functional, cell-based. The conditions noted are these: SK-OV-3, 24 h. The procedure, abridged:
as §1

Assay [4] can be described thus: Cytotoxicity against human A172 cells assessed as cell viability after 24 hrs by MTT assay. The format is functional, cell-based. The note with it: A 172, 24 h. An outline of the steps:
as §1

For the next assay, the system named is LNCaP. Put plainly: Cytotoxicity against human LNCAP cells assessed as cell viability after 24 hrs by MTT assay. It counts as functional, cell-based. The procedure, abridged: as §1
Another assay relates to DU-145. Put plainly: Cytotoxicity against human DU145 cells assessed as cell viability after 24 hrs by MTT assay. The format is functional, cell-based. The conditions noted are these: DU-145, 24 h. The procedure, abridged:
as §1

Assay [5] can be described thus: Cytotoxicity against human SH-SY5Y cells assessed as cell viability after 24 hrs by MTT assay. The format is functional, cell-based. The procedure, abridged: as §1
Assay [6] can be described thus: Cytotoxicity against human Saos2 cells assessed as cell viability after 24 hrs by MTT assay. The format is functional, cell-based. The note with it: SAOS-2, 24 h. An outline of the steps:
as §1

The nature of assay [7]: Cytotoxicity against human RWPE1 cells assessed as cell viability after 24 hrs by MTT assay. The format is cell-based. The note with it: RWPE-1, 24 h. An outline of the steps:
as §1

Assay [8] in a line: Cytotoxicity against human T24 cells assessed as cell viability after 24 hrs by MTT assay. The format is functional, cell-based. The note with it: T-24, 24 h. The procedure, abridged:
as §1

The test system of another assay is MDA-MB-231. Put plainly: Cytotoxicity against human MDA-MB-231 cells assessed as cell viability after 24 hrs by MTT assay. The format is functional, cell-based. The conditions noted are these: MDA-MB-231, 24 h. An outline of the steps: as §1

`C=C1C(=O)[C@@]23CC[C@@H]4C(C)(C)CCC[C@@]4(C)C2=CC[C@]1(O)C3`: the IC50 in the assay on LoVo stood at 1.8 µM; in assay [1], 1 µM; in assay [2] it was 3.2 µM; in the assay with NCI-H1299 it was 2.4 µM; with K562, 1.9 µM; in assay [3], 1.8 µM. Also, the IC50 in assay [4] was 3.8 µM; in the assay on LNCaP, 3.2 µM; with DU-145, 5.5 µM; in assay [5], 1.2 µM; in [6], 1.3 µM; in assay [7] it was 6.2 µM. For the same compound, the IC50 in assay [8] turned out to be 1.7 µM; in the assay with MDA-MB-231, 4.2 µM.
As for `C=C1C(=O)[C@@]23CC[C@@H]4[C@@](C)(C=O)CCC[C@@]4(C)C2=CC[C@]1(O)C3`, the IC50 turned out to be 9.3 µM with LoVo; 4.4 µM in [1]; 11.4 µM in assay [2]; 12.2 µM in the assay on NCI-H1299; 6.3 µM in the assay with K562; 7.4 µM in assay [3]. The IC50 was determined as 4.4 µM in assay [4]; 9.5 µM in the assay on LNCaP; 11.6 µM in the assay with DU-145; 4.2 µM in assay [5]; 7.3 µM in [6]; 12.7 µM in [7]. The IC50 in assay [8] came to 5.9 µM; in the assay with MDA-MB-231, 21.6 µM.
As to `C=C1[C@@H]2CC[C@]3(O)[C@@](CC[C@@H]4C(C)(C)CCC[C@]43C)(C2)[C@@H]1O`, the IC50 (in the assay on LoVo; in assay [1]; in [2]; with NCI-H1299; in the assay with K562; in assay [3]) was greater than 50 µM each time. The IC50 (in assay [4]; in the assay with LNCaP; with DU-145; in [5]; in [6]; in [7]) was greater than 50 µM throughout. Besides, the IC50 (in assay [8]; in the assay on MDA-MB-231) was greater than 50 µM in each case.
Take `C[C@H]1C(=O)[C@@]23CC[C@@H]4[C@@](C)(C=O)CCC[C@@]4(C)C2=CC[C@]1(O)C3`: the IC50 (in the assay on LoVo; in assay [1]; in [2]; in the assay on NCI-H1299; in the assay with K562; in assay [3]) was greater than 50 µM in each case. For the same compound, the IC50 (in assay [4]; with LNCaP; in the assay on DU-145; in [5]; in assay [6]; in assay [7]) was greater than 50 µM in each case. Besides, the IC50 (in assay [8]; with MDA-MB-231) was greater than 50 µM in each case.
Consider `C=C1C[C@]23C[C@H]1CC[C@H]2[C@@]1(C)[C@H](C[C@H]3O)C(C)(C)CC[C@@H]1O`, for which the IC50 (in the assay on LoVo; in [1]; in assay [2]; in the assay with NCI-H1299; with K562; in assay [3]) was greater than 50 µM throughout. Besides, the IC50 (in assay [4]; in the assay on LNCaP; in the assay on DU-145; in assay [5]; in [6]; in assay [7]) was greater than 50 µM each time. In addition, the IC50 (in [8]; in the assay with MDA-MB-231) was greater than 50 µM each time.
As to `C=C1[C@@H]2CC[C@H]3[C@]4(C)CCC[C@@](C)(CO)[C@H]4CC[C@]3(C2)[C@@H]1O`, the IC50 (with LoVo; in assay [1]; in assay [2]; in the assay on NCI-H1299; in the assay on K562; in [3]) was greater than 50 µM throughout. The IC50 (in [4]; in the assay on LNCaP; in the assay on DU-145; in [5]; in assay [6]; in [7]) was greater than 50 µM in each case. The IC50 (in assay [8]; with MDA-MB-231) was greater than 50 µM each time.
Regarding `C=C1C(=O)[C@@]23CC[C@@H]4[C@](C)(CO)CCC[C@@]4(C)C2=CC[C@]1(O)C3`, the IC50 was determined as 18.4 µM in the assay on LoVo; 6.7 µM in [1]; 6.6 µM in [2]; 19 µM with NCI-H1299; 10.4 µM in the assay with K562; 11.3 µM in assay [3]. Further, the IC50 in assay [4] amounted to 13 µM; in the assay with LNCaP it was 12.8 µM; in the assay with DU-145, 8.3 µM; in [5] it was 4.9 µM; in assay [6], 15.8 µM; in assay [7] it was 13.2 µM. For the same compound, the figures for the IC50 (in assay [8]; in the assay with MDA-MB-231) were 13.2 µM and 15.5 µM, respectively.
For `C[C@@H]1C(=O)[C@H]2C[C@]1(O)CC1=C2[C@]2(C)CCC[C@](C)(C=O)[C@H]2CC1`, the IC50 (in the assay on LoVo; in assay [1]; in assay [2]; in the assay with NCI-H1299; in the assay with K562; in [3]) was greater than 50 µM in each case. Also, the IC50 (in assay [4]; with LNCaP; in the assay with DU-145; in [5]; in assay [6]; in [7]) was greater than 50 µM each time. For the same compound, the IC50 (in assay [8]; in the assay with MDA-MB-231) was greater than 50 µM throughout.
Consider `C=C1[C@@H]2C[C@@H](O)[C@H]3[C@]4(C)CCCC(C)(C)[C@H]4CC[C@]3(C2)[C@@H]1O`, for which the IC50 (with LoVo; in assay [1]; in assay [2]; in the assay on NCI-H1299; in the assay on K562; in assay [3]) was greater than 50 µM each time. For the same compound, the IC50 (in assay [4]; in the assay on LNCaP; with DU-145; in assay [5]; in assay [6]; in assay [7]) was greater than 50 µM throughout. In addition, the IC50 (in assay [8]; in the assay with MDA-MB-231) was greater than 50 µM in each case.
Consider `C=C1[C@@H]2CC[C@H]3[C@]4(C)CCC[C@](C)(C(=O)O)[C@H]4CC[C@]3(C2)[C@@H]1OC(C)=O`, for which the IC50 (in the assay with LoVo; in [1]; in assay [2]; in the assay with NCI-H1299; in the assay on K562; in [3]) was greater than 50 µM each time. For the same compound, the IC50 (in [4]; with LNCaP; with DU-145; in assay [5]; in assay [6]; in assay [7]) was greater than 50 µM throughout. The half-maximal inhibitory concentration (IC50) (in assay [8]; in the assay with MDA-MB-231) was greater than 50 µM throughout.
Consider `C[C@@H]1C(=O)[C@@]23CC[C@@H]4C(C)(C)[C@H](O)CC[C@@]4(C)[C@@H]2[C@@H](O)C[C@@H]1C3`, for which the IC50 (with LoVo; in [1]; in [2]; in the assay on NCI-H1299; with K562; in [3]) was greater than 50 µM in each case. The IC50 (in assay [4]; in the assay on LNCaP; in the assay on DU-145; in assay [5]; in [6]; in assay [7]) was greater than 50 µM throughout. Also, the IC50 (in assay [8]; with MDA-MB-231) was greater than 50 µM each time.

What is called IC50 is the concentration that inhibits the measured activity by half.
